NPY Y1 blocker: NPY-Y1 receptor antagonists, primary screen, cell-based | hit rate 1% among 200,000 | AID 1040, 2008 | HEK293-CNG Y1 cells, membrane potential fluorescence; NPY at EC95, then isoproterenol | Neuropeptide Y receptor type 1 (Homo sapiens), P25929 | inhibition, % at 3.6 µM;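 active = inhibition above the campaign mean inhibition of all tested compounds plus 3 SD, cut at about 20% in these data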
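Test system: HEK293 cells co-expressing NPY Y1 receptor and cyclic-nucleotide gated channel; Also added: NPY (25 nM), isoproterenol (1 µM), Ro 20-1724 (25 µM); Compound dosing: one concentration, 3.6 µM, in 0.4% DMSO; Timing: dye 3 h, compound 60 min room temperature, stimulation 45 min; Technique: Membrane-potential fluorescent dye readout.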
NPY-Y2 PAM-ag: NPY-Y2 potentiators or agonists, primary screen, cell-based; hit rate 0.45% among 220,000; cells expressing NPY-Y2, potentiator/agonist read-out; activation, % at 3.6 µM; Neuropeptide Y receptor type 2 (Homo sapiens), P49146; in the data active = activation above about 27%;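 note: cells stimulated with NPY near EC25 plus isoproterenol at EC100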
Target sequence (P49146 whole entry, looked up): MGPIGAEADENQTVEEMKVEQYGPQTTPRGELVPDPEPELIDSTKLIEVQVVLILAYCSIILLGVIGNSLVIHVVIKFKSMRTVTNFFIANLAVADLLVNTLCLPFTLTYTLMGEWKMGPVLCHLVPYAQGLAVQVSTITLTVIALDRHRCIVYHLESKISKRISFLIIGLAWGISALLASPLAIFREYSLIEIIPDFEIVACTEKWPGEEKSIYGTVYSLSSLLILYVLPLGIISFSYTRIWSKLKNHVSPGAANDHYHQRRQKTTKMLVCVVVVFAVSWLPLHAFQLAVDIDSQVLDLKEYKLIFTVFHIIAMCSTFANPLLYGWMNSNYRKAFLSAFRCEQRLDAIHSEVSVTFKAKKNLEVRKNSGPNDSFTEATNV
NPY1 pot ag: NPY-Y1 receptor potentiators or agonists, primary screen, cell-based | hit rate 0.37% among 220,000 | NPY-Y1 expressing cells, potentiator/agonist activation | activation, % at 3.6 µM | Neuropeptide Y receptor type 1 (Homo sapiens), P25929; in the data active = activation above about 33%, passing the limit was not always enough;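 note: cells stimulated with NPY at EC10 then isoproterenol at EC100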
NPY Y2 blocker: NPY-Y2 receptor antagonists, primary screen, cell-based; Neuropeptide Y receptor type 2 (Homo sapiens), P49146; NPY-Y2 expressing cells, antagonist mode; inhibition, % at 2.7 µM; hit rate 0.99% among 140,000
NPY1 antag conf: NPY-Y1 receptor antagonists, retest of hits, confirmation, HEK293-CNG cells, membrane potential fluorescence, triplicate; shares compounds with NPY Y1 blocker; cAMP; NPY challenge against isoproterenol-raised cAMP; inhibition, % at 3.6 µM; hit rate 21% among 1,200; AID 1254, 2008; in the data active = inhibition above about 20%
NPY-Y2 antag ct: NPY-Y2 receptor antagonists, selectivity check, confirmation, counter-screen for NPY-Y1 antagonist project, HEK293-CNG cells, membrane potential fluorescence, triplicate. shares compounds with NPY Y1 blocker. antagonism; cells given NPY, then isoproterenol. inhibition, % at 3.6 µM. hit rate 28% among 1,200
Large screens that a line does not name were inactive (follow-up assays come after a bar, where shown). Only some compounds are listed: those with a hit (about 1.8% of all), similar ones and a draw of the others. Cut-off read from the data, not from the text of the source, unless noted: active = inhibition above about 17%; inactive = the rest.

O=C(CCCOc1ccc(Cl)cc1Cl)N/N=C/c1ccccc1	none
Cc1ccc2cc3cc(C(=O)NCCCN4CCCCCC4)oc3nc2c1	none
COc1ccc(C)cc1NC(=O)C(Sc1nnc(-c2ccncc2)n1-c1ccc(Cl)cc1)c1ccccc1 (configuration not stated)	none
CC1(c2cc([N+](=O)[O-])cc([N+](=O)[O-])c2)CC(C)(C)N(C(=O)c2ccccc2)c2ccccc21 (configuration not stated)	none
Cc1ccc(S(=O)(=O)N2CCOCC2)cc1NC(=O)CN1CCC(Cc2ccccc2)CC1	NPY Y1 blocker 30.4 (no result: NPY Y2 blocker) | NPY1 antag conf inactive | NPY-Y2 antag ct inactive
CC1=CC(C)(C)N(C(=O)CCl)c2cc(C)ccc21	none (no result: NPY Y2 blocker)
CN(c1ccc(OCc2nnc(-c3ccccc3)o2)cc1)S(=O)(=O)c1ccccc1	NPY Y1 blocker 27.8 | NPY1 antag conf inactive | NPY-Y2 antag ct inactive
COc1ccc(OC)c(NC(=O)NCCc2cccc(Cl)c2)c1	none (no result: NPY Y2 blocker)
COc1ccc(NC(=O)C2=C(C)Nc3nc(CCCO)nn3C2c2ccc(OC)c(OC)c2)cc1 (configuration not stated)	none (no result: NPY Y2 blocker)
CCOC(=O)CN1C(=O)N[C@H](c2ccc(Br)cc2)C(C(C)=O)=C1C	NPY Y1 blocker 24 | NPY1 antag conf inactive | NPY-Y2 antag ct inactive
Cc1nc(Oc2ccc(S(=O)(=O)N3CCOCC3)cc2Cl)c2c3c(sc2n1)CCCC3	none
CC(C)/C=N/Nc1nc(-c2ccc(Br)cc2)cs1	none
COc1ccc(CN2C(=O)c3ccccc3C2C(=O)NC2CCCC(C)C2C)c(OC)c1 (configuration not stated)	NPY Y1 blocker 35.9 (no result: NPY Y2 blocker) | NPY1 antag conf inactive | NPY-Y2 antag ct inactive
Cc1ccccc1OCCN(C#N)c1nc(N(C)C)nc(N(C)C)n1	NPY Y1 blocker 28.1 (no result: NPY Y2 blocker) | NPY1 antag conf inactive | NPY-Y2 antag ct 18.9
Cc1ccccc1-c1nc(CN2CCC(C(=O)NCCCN3CC(C)CC(C)C3)CC2)c(C)o1 (configuration not stated)	NPY Y1 blocker 23.4 | NPY1 antag conf inactive | NPY-Y2 antag ct 23.7
COc1ccc(N2CCN(C(CNS(=O)(=O)c3cc(F)ccc3F)c3cccnc3)CC2)cc1 (configuration not stated)	none
CCCNc1nc(N2CCCC2)nc(N2CCCC2)n1	NPY Y1 blocker 30 (no result: NPY Y2 blocker) | NPY1 antag conf inactive | NPY-Y2 antag ct inactive
Cc1ccc(C)c(NC(=O)c2cc(-c3cccnc3)nc3ccccc23)c1	none (no result: NPY Y2 blocker)
CN(C)C(=O)CSc1nnc(Cc2ccc([N+](=O)[O-])cc2)o1	none
COC(=O)C1CCCN1S(=O)(=O)c1ccc2ccccc2c1 (configuration not stated)	NPY Y1 blocker 40.6 | NPY1 antag conf 57.0 | NPY-Y2 antag ct 26.9
CCCCCCC(=O)N1CCC(c2nc3c(nnn3Cc3ccccc3Cl)c(=O)[nH]2)CC1	none
CCN(CC)c1ccc(S(=O)(=O)N2CCOCC2)cc1NC(=O)CN1CCc2ccccc2C1	NPY Y1 blocker 23.1 (no result: NPY Y2 blocker) | NPY1 antag conf inactive | NPY-Y2 antag ct inactive
CN(C)CCn1c(=N)n(CC(O)c2ccc(Cl)c(Cl)c2)c2ccccc21 (configuration not stated)	NPY Y1 blocker 22.7 (no result: NPY Y2 blocker) | NPY1 antag conf inactive | NPY-Y2 antag ct 29.4
CCOC(=O)NC(=O)CSc1nnnn1-c1ccc(Cl)cc1	none
O=C(CCN1CCC(c2ccc(Cl)s2)=N1)c1ccc(Cl)s1	none (no result: NPY Y1 blocker, NPY Y2 blocker)
O=C(O)CC(Cc1ccccc1)c1ccc2c(c1)OCO2 (configuration not stated)	NPY Y1 blocker 23 | NPY1 antag conf inactive | NPY-Y2 antag ct inactive
O=C(N=Nc1c(O)[nH]c2ccc(F)cc12)C1COc2ccccc2O1 (configuration not stated)	none (no result: NPY Y1 blocker, NPY Y2 blocker)
OC(CCN1CCOCC1)(c1ccc(Cl)cc1)C1CCCCC1 (configuration not stated)	none
Cc1cccn2c(CNC3CCCc4ccccc43)c(C(=O)N3CCCCC3)nc12 (configuration not stated)	NPY Y1 blocker 24.1 (no result: NPY Y2 blocker) | NPY1 antag conf inactive | NPY-Y2 antag ct inactive
CC(C)CN(CC(C)C)C(=O)c1cccc(S(=O)(=O)N2CCc3ccccc32)c1	NPY Y1 blocker 29.2 (no result: NPY Y2 blocker) | NPY1 antag conf inactive | NPY-Y2 antag ct inactive
CCOC(=O)N1CCC(NC(=O)CSCc2nc(-c3sccc3C)oc2C)CC1	none
Cc1ccc(SCCC(=O)OCC(=O)NCC2CCCCC2)cc1	NPY Y1 blocker 36.0 (no result: NPY Y2 blocker) | NPY1 antag conf inactive | NPY-Y2 antag ct inactive
CC(C)Cn1cc(C(=O)N2CCOCC2)c2c3ccccc3n(C)c2c1=O	none
CCCCCCCCCn1c2c(c(=N)c3c1CCC3)CCCC2	NPY Y1 blocker 58 (no result: NPY Y2 blocker) | NPY1 antag conf 102 | NPY-Y2 antag ct 79
c1ccc(-n2cc(CN3CCCC(CN4CCCC4)C3)c(-c3ccc4c(c3)OCO4)n2)cc1 (configuration not stated)	NPY Y1 blocker 32 (no result: NPY Y2 blocker) | NPY1 antag conf inactive | NPY-Y2 antag ct 27
CCOc1nc(-c2ccc(Cl)cc2Cl)ccc1C#N	NPY Y1 blocker 36.1 | NPY1 antag conf inactive | NPY-Y2 antag ct inactive
Cc1nc(C)c(C(=O)Nc2ccccc2)s1	none
COc1cccc(-c2cc(N)nn2C(=O)Nc2ccc(Cl)cc2)c1	none
CCn1c(N2CCN(C(=S)NCCc3ccccc3)CC2)nc2ccccc21	none
Cc1nc(-n2ncc(C#N)c2N)c2c3c(sc2n1)CCC3	none
O=C(O)CSc1ccc2ccccc2n1	NPY Y1 blocker 20 | NPY1 antag conf inactive | NPY-Y2 antag ct inactive
COc1cc(-c2noc(-c3ccccc3C(=O)NCc3ccco3)n2)cc(OC)c1OC	NPY Y1 blocker 25 | NPY1 antag conf inactive | NPY-Y2 antag ct inactive
Cc1cccc(NC(=S)NC(=O)c2cc(-c3ccccc3)nc3ccccc23)c1	NPY Y1 blocker 20.8 | NPY1 antag conf inactive | NPY-Y2 antag ct 19.8
O=C1CSC(c2ccc3c(c2)OCO3)N1c1ccc(Oc2ccccc2)cc1 (configuration not stated)	none
CCCSc1nc2c(=O)[nH][nH]c(=O)c2n1Cc1ccccc1	none
COc1cccc(-c2cc(C(=O)N3CCN(C(c4ccccc4)c4ccccc4)CC3)no2)c1	NPY Y1 blocker 23.6 | NPY1 antag conf inactive | NPY-Y2 antag ct inactive
CCOc1cc(C)cc2oc(=O)cc(-c3ccccc3)c12	none
CCCNc1nc(NCC)nc(OC)n1	none
Cc1nc(NCCc2ccc(F)cc2)c(C#N)c(C)c1[N+](=O)[O-]	none
Cc1ccc(S(=O)(=O)Nc2cc(C)nn2-c2ccccc2)cc1	NPY Y1 blocker 33.0 | NPY1 antag conf inactive | NPY-Y2 antag ct inactive
COc1ccc(OC)c(NC(=O)C2C3CCC(O3)C2C(=O)O)c1 (configuration not stated)	none
